Assay results from ChEMBL document CHEMBL4480403, “DDX3X Helicase Inhibitors as a New Strategy To Fight the West Nile Virus Infection” (J Med Chem, 2019).
Activity calls are given as the source filed them. The rule behind the calls is not given here.

Assays:
[1] = molecular target: ATP-dependent RNA helicase DDX3X (Homo sapiens, UniProt O00571); assay: Inhibition of full length His-tagged human DDX3X expressed in Escherichia coli assessed as reduction in DDX3X helicase activity using FAM-labeled double stranded RNA as substrate after 40 mins by FRET assay relative to control
ATP-dependent RNA helicase DDX3X, sequence (O00571 2-662 limits assumed): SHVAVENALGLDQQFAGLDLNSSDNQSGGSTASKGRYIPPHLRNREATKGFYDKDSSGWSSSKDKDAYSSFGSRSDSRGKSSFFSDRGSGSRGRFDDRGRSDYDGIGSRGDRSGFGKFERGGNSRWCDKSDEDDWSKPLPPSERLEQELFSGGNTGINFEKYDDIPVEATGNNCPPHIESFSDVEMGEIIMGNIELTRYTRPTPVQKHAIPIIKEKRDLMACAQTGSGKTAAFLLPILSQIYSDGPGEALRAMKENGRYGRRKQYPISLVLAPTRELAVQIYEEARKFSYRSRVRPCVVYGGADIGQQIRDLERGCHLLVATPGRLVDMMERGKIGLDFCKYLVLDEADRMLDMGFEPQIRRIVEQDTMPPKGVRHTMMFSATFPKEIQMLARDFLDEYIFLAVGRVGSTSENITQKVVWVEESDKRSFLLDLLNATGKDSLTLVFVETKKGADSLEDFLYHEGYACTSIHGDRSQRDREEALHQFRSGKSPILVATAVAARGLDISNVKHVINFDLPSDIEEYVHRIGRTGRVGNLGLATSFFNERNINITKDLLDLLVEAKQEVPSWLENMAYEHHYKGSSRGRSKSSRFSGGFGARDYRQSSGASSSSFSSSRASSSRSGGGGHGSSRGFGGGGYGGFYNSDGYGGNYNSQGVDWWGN
Procedure, shortened: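 Recombinant His-tagged full-length DDX3X expressed in E. coli, Ni-NTA purified. Unwinding of FAM-labelled dsRNA, with capture strand at 100 nM, in Tris-HCl pH 8, 70 mM KCl, 2 mM MgCl2, 2 mM DTT, 2 mM ATP. Started with DDX3X, 37°C, 40 min, fluorescence read every 30 s. Initial slope gives unwinding rate; IC50 by nonlinear regression of triplicates.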

West Nile virus [2] = assay: Antiviral activity against West Nile virus; assay type: functional, organism-based
Procedure, shortened: (§1)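 Huh7 cells (2.5 × 10^5 per well, overnight) infected with lineage 2 WNV at MOI 0.1 for 1 h at 37°C, washed, then compound added in 10-fold dilutions (final 100–0.01 μM) with DMSO as virus control. Agarose overlay, 4 days at 37°C, methanol fixation, crystal violet staining. PFU relative to DMSO; IC50 by exponential fit at 50% PFU. Duplicates, repeated at least twice.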

[3] = Apparent permeability of the compound by PAMPA; assay type: ADME
Procedure, shortened: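 PAMPA: 0.5 mM donor solution in pH 7.4 phosphate buffer, diluted from 1 mM DMSO stock. Filter coated with 1% phosphatidylcholine in dodecane; acceptor 50% DMSO in buffer. Incubated 5 h at room temperature with shaking. Donor and acceptor quantified by LC-UV at 280 nm and Papp calculated. Three plates on different days.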

[4] = (§2) Cytotoxicity against human HuH7 cells after 3 days by MTT assay; assay type: cell-based, Huh-7; conditions: human, HuH7 cells
Procedure, shortened: (§3)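 Huh7 cells (2.5 × 10^4 per well) adhered overnight. Confluent monolayers washed, then treated with compound (final 100–0.01 μM) or DMSO control for 3 days at 37°C. Viability by MTT, absorbance 570 nm, expressed relative to DMSO-treated cells.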

[5] = Metabolic stability in human liver microsomes at 50 uM after 60 mins in presence of NADPH-generating system by LC-UV-MS analysis; assay type: ADME, Microsome; conditions: read-out: Stability
Procedure, shortened: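 Compound at 50 μM final (DMSO ≤2%) incubated with human liver microsomes (0.2 mg/mL) and NADPH-generating system in 125 mM phosphate buffer pH 7.4, 37 °C, 60 min. Remaining compound measured by LC-ESI-MS in positive ion mode, with UV at 280 nm.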

West Nile virus [6] = assay: Antiviral activity against West Nile virus infected in human HuH7 cells incubated for 4 days by crystal violet staining based plaque reduction assay; assay type: functional, organism-based; conditions: Huh-7, 96 h; procedure, shortened: as §1
[7] = molecular target: T1, ATP-dependent RNA helicase DDX1 (Homo sapiens, UniProt Q92499); assay: Inhibition of human DDX1 helicase activity
T1 sequence (Q92499 whole entry): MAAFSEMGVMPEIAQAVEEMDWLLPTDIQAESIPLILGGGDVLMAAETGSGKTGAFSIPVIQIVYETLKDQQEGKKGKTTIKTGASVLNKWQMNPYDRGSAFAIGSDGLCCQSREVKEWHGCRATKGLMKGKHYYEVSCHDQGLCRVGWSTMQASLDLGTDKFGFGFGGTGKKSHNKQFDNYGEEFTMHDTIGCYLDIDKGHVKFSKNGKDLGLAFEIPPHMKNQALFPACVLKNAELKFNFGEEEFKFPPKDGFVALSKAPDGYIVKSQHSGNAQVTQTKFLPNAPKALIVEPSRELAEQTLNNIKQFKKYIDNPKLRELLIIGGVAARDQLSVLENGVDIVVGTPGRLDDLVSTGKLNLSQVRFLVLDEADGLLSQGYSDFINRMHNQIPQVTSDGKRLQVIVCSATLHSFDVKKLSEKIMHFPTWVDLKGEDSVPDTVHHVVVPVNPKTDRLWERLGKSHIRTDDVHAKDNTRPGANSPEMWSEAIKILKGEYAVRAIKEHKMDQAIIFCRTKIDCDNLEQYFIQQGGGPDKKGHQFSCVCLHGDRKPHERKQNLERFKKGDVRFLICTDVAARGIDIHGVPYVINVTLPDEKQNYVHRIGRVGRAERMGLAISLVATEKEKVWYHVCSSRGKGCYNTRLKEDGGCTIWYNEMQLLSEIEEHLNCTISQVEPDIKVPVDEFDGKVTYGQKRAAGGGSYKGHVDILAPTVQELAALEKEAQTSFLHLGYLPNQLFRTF

Huh-7 = assay: as §2; assay type: cell-based; conditions: Homo sapiens, Huh-7, 72 h; procedure, shortened: as §3
West Nile virus [8] = assay: Antiviral activity against West Nile virus infected in African green monkey Vero cells incubated for 4 days by crystal violet staining based plaque reduction assay; assay type: functional, organism-based; conditions: 96 h
Procedure, shortened: (§4)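 Cell monolayers at 80–90% confluence were infected with WNV lineage 2 strain at MOI 0.1 for 1 h at 37°C with 5% CO2, then washed. DMSO vehicle or compound (final 100, 10, 1, 0.1, 0.01 μM) was added in duplicate under a 0.5% agarose overlay. Ribavirin served as reference. After methanol fixation and 0.1% crystal violet staining, PFU were expressed relative to DMSO control. IC50 was interpolated at 50% PFU; experiments were repeated at least twice.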

West Nile virus [9] = assay: Antiviral activity against West Nile virus infected in human A549 cells incubated for 4 days by crystal violet staining based plaque reduction assay; assay type: functional, organism-based; conditions: A549, 96 h; procedure, shortened: as §4

With CCOCc1cn(-c2cccc(S(=O)(=O)Nc3cccc(N4CCOCC4)c3)c2)nn1 as the compound, how does the inhibition [1] read?
Its inhibition is “inactive”.

Which EC50 (West Nile virus [2]) does the source give for C[C@@]1(O)[C@H](O)[C@@H](CO)O[C@H]1n1cnc2c(N)ncnc21 here?
Its EC50 is 5.1 µM.

With COCCc1cn(-c2cccc(S(=O)(=O)Nc3ccccc3C(F)(F)F)c2)nn1 as the compound, how does the inhibition [1] read?
Its inhibition is 67%.

For CCc1cn(-c2cccc(S(=O)(=O)Nc3ccccc3C(F)(F)F)c2)nn1, which inhibition [1] is on record?
The inhibition was 71%.

With O=[N+]([O-])c1cccc(S(=O)(=O)Nc2ccccc2O)c1 as the compound, how does the Papp [3] read?
Its Papp is less than 0.1 ×10⁻⁶ cm/s.

What about the CC50 at 72 h [4] of the same compound?
The CC50 at 72 h was 175 µM.

What about the remaining at 1 h, 50 µM [5] of the same compound?
Its remaining at 1 h, 50 µM is 98.3%.

And the EC50 (West Nile virus [6])?
Its EC50 is 120 µM.

And the inhibition [1]?
The inhibition was 98%.

And the IC50 [7]?
Its IC50 is greater than 200 µM.

For NC(=O)c1ncn([C@@H]2O[C@H](CO)[C@@H](O)[C@H]2O)n1 [RIBAVIRIN], which IC50 (Huh-7) is on record?
The IC50 was greater than 200 µM.

And the EC50 (West Nile virus [8])?
The EC50 was 95 µM.

And the EC50 (West Nile virus [6])?
The EC50 was 90 to 95.5 µM.

And the EC50 (West Nile virus [9])?
Its EC50 is 46 µM.

And the EC50 (West Nile virus [2])?
Its EC50 is 71.2 µM.

Which inhibition [1] does the source give for CC(C)CCc1cn(-c2cccc(S(=O)(=O)Nc3ccccc3C(F)(F)F)c2)nn1 here?
The inhibition was 96%.

For C[C@@]1(O)[C@H](O)[C@@H](CO)O[C@H]1n1cnc2c(=O)[nH]c(N)nc21 [2'-B-METHYL-GUANOSINE], which EC50 (West Nile virus [2]) is on record?
The EC50 was 30 µM.

For CCCCc1cn(-c2ccc(S(=O)(=O)Nc3ccccc3O)cc2)nn1, which inhibition [1] is on record?
Its inhibition is 57%.

For CCCCc1cn(-c2cccc(S(=O)(=O)Nc3cccc4cnccc34)c2)nn1, which Papp [3] is on record?
The Papp was 0.68 ×10⁻⁶ cm/s.

What about the CC50 at 72 h [4] of the same compound?
The CC50 at 72 h was greater than 200 µM.

What about the remaining at 1 h, 50 µM [5] of the same compound?
Its remaining at 1 h, 50 µM is 98%.

And the EC50 (West Nile virus [6])?
The EC50 was 55 µM.

What about the inhibition [1] of the same compound?
The inhibition was 99%.

What about the IC50 [7] of the same compound?
The IC50 was greater than 200 µM.

Which inhibition [1] does the source give for CCCCc1cn(-c2cccc(S(=O)(=O)Nc3ccccc3OC)c2)nn1 here?
Its inhibition is 98%.

With O=S(=O)(Nc1ccccc1C(F)(F)F)c1cccc(-n2cc(C3CCCCC3)nn2)c1 as the compound, how does the inhibition [1] read?
Its inhibition is 52%.
